High-throughput results as filed in PubChem.
MrgX1 ag: activates human MrgX1 receptor signaling | Q96LB2 | MrgX1-HEK293 cells, Fluo-4 calcium fluorescence, agonist mode; stronger effect = higher value | hit rate 0.44% among 310,000 | B-score at 10 µM;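 active means calcium response B-score plate-corrected fluorescence ratio at least 3 library SD, with starting fluorescence B-score inside 5 SD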
Target sequence (Q96LB2 whole entry, looked up): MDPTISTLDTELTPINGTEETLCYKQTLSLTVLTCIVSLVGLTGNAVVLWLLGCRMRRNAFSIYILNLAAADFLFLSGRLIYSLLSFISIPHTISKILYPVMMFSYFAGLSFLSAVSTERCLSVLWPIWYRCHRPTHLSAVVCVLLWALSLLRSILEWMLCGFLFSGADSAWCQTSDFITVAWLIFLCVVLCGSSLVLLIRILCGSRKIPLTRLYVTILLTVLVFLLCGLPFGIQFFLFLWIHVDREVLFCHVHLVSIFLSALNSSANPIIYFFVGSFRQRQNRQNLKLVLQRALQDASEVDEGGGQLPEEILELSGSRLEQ
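Test system: HEK293 cells stably expressing human MrgX1 receptor; amount: 15,000 cells per well; doses: compound delivered in addition one of three; times: overnight plating before 1 h dye loading; detection: Fluo-4 NW calcium-flux fluorescence, kinetic read; read-out basis: B-scored fluorescence response ratio; controls: positive and negative controls per plate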
RGS4 inh: human RGS4 inhibition | HEK293 M3R/RGS4 inducible, Fluo-4 calcium flux; stronger effect = higher value; triggered by carbachol at its EC20 | hit rate 0.45% among 310,000 | AID 463165 | P49798 | B-score at 10 µM;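 active means B-score, a plate-corrected calcium signal, over three deviations above library mean, with baseline fluorescence within five deviations of library mean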;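 further: RGS4 expression induced by doxycycline in cells with stable M3 receptor; B-score is computed from the integrated fluorescence ratio over baseline after carbachol; higher B-score means a larger calcium signal and so more RGS4 inhibition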
Target sequence (P49798 whole entry, looked up): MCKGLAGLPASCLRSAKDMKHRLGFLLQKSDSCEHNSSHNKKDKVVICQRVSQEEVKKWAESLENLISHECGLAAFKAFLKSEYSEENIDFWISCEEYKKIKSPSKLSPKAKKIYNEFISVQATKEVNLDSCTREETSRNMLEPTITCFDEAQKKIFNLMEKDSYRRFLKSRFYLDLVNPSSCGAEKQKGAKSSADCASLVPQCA
MrgX1 allo act: allosterically activates human MrgX1 receptor signaling | MrgX1-HEK293, Fluo-4 calcium flux, FDSS; stronger effect = higher value | B-score at 10 µM | hit rate 0.63% among 310,000 | Q96LB2 | AID 588675;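 active means plate-corrected calcium response at least 3 library SD above typical, normal starting fluorescence, not activating the receptor alone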;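 further: compound read alongside a low EC10 to EC30 dose of BAM8-22 agonist; peak minus trough fluorescence over baseline measured at the second addition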
MrgX1 antagonist: blocks BAM8-22 activation of human MrgX1 receptor; Q96LB2; MRGX1-HEK293 calcium flux, Fluo-4, BAM8-22 antagonism; stronger effect = lower value; B-score at 10 µM; hit rate 1.3% among 310,000; AID 588676;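 active means calcium-response B-score plate-corrected more than 3 library SD below zero, starting fluorescence within 5 deviations, no agonist response on first addition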;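 further: peak minus trough fluorescence over baseline after final BAM8-22 challenge near maximal dose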
RGS4 pot: potentiators or activators of RGS4; B-score at 10 µM; HEK293 M3R/inducible RGS4, carbachol calcium flux Fluo4; stronger effect = lower value; hit rate 0.92% among 310,000;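 active means B-score of the integrated calcium signal more than 4 SD below the library mean, with starting fluorescence not abnormally high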;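 further: negative B-score means reduced calcium response which marks RGS4 activation or potentiation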
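System – HEK293 FlpIn-TREx cells, stable M3R, doxycycline-inducible RGS4 · Reagent – ECmax carbachol challenge · Times – compound preincubation 20 min at room temperature before agonist · Technique – Fluo4 fluorescence kinetic imaging of calcium · Measure – B score of integrated Fluo4 ratio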
RGS4 block valid: validation of RGS4 inhibitors. HEK293 M3R/RGS4, carbachol calcium Fluo-4 fluorescence; carbachol added at its EC20; 0 = buffer wells, 100 = carbachol control. hit rate 65% among 1,700. shares compounds with RGS4 inh. calcium response, % at 10 µM;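 active means duplicate-averaged calcium response above the buffer-only control mean plus 5 SD of those controls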;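 further: integrated fluorescence ratio F max minus min over baseline F0; higher response in RGS4-induced cells means RGS4 inhibition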
RGS4 uninduced: counter-screen for RGS4 inhibitors: effect in non-induced cells. activity (percent), % at 10 µM. HEK293 M3R non-induced, carbachol calcium Fluo-4; submaximal (EC20) carbachol stimulus; buffer wells 0%, carbachol control wells 100%. hit rate 20% among 1,900. shares compounds with RGS4 inh; call rule not given here;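 further: RGS4 induction absent so cells express M3R without RGS4; higher means more calcium signal and flags a non-specific hit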
M3R basal Ca ctr: second counter-screen for RGS4 inhibitors: non-induced cells without carbachol. shares compounds with RGS4 inh. hit rate 22% among 1,900. HEK293 M3R/RGS4 non-induced, Fluo-4 calcium, no carbachol; normalised: buffer wells 0%, carbachol wells 100%. AID 493001. calcium response (agonist-mode artifact), % at 10 µM;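 active means duplicate-averaged calcium rise in uninduced cells above buffer wells' mean plus 5 SD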
Numbers without * were called inactive; i = inactive; x = no result given. The list is not random: actives were taken first. Their share in the collection is about 3.5%.

SMILES | MrgX1 ag | RGS4 inh | MrgX1 allo act | MrgX1 antagonist | RGS4 pot | RGS4 block valid | RGS4 uninduced | M3R basal Ca ctr
O=c1[nH]c(=O)n(Cc2ccco2)c2c1C(C(F)(F)F)(C(F)(F)F)N=C(c1ccc(F)cc1)N2 | i | i | i | i | i | i | i | i
COCCN(C(=O)COC(=O)/C=C/c1ccc(OC)c(OC)c1)c1c(N)n(Cc2ccccc2)c(=O)[nH]c1=O | i | i | i | i | i | x | x | x
CCCc1ccc2oc(C(=O)N(C)Cc3nccs3)c(C)c2c1 | i | i | i | i | i | x | x | x
Cc1[nH]c(C)c(S(=O)(=O)NCc2ccc(F)cc2)c1C(=O)N1CCCC1 | i | i | i | i | i | x | x | x
Cc1cc(O)ccc1N=Cc1c(C(F)(F)F)[nH][nH]c1=O | i | 6.83* | i | i | i | 17.5%* | i | 21.0%*
Cc1cccn2c(=O)c3cc(C(=O)NCCN4CCOCC4)c(=N)n(Cc4ccc(F)cc4)c3nc12 | i | i | i | i | i | x | x | x
COc1ccc(-c2n[nH]c(C)c2-c2ccc(Cl)cc2)c(O)c1 | i | i | i | i | i | x | x | x
CC1(C)N=C(SCC(=O)Nc2ccc(Cl)cc2)C(c2ccccc2)=N1 | i | i | i | i | i | x | x | x
COc1ccc(C(C[N+](=O)[O-])c2c(-c3ccccc3)cc3ccccn23)cc1 (configuration not stated) | i | 15* | i | i | i | 12.5%* | i | i
CSc1cccc(N=C2C(=O)Nc3ccccc32)c1 | 32.5* | 15.8* | i | i | i | 24.5%* | i | 7.5%*
CNC(=O)C(=O)NCC1OCCCN1S(=O)(=O)c1ccc(F)cc1C (configuration not stated) | i | i | i | i | i | x | x | x
COCCNC(=S)N/N=C(\C)c1ccccc1OC | i | 5.69* | i | i | i | 39.5%* | i | i
O=C(Nc1ccncc1)c1ccc2c(c1)S(=O)(=O)c1ccccc1C2=O | i | i | i | i | i | x | x | x
Cc1[nH]nc(-c2ccc(O)cc2O)c1-c1ccc(Cl)cc1 | i | 28* | i | i | i | 54.5%* | i | 32.0%*
CCC1CN(C(=O)N2CCC(C(=O)NCCc3ccc(OC)cc3OC)CC2)c2ccccc2O1 (configuration not stated) | i | i | i | i | i | x | x | x
Cc1ccc(-c2cc(-c3ccccc3[N+](=O)[O-])[nH]n2)c(O)c1 | i | i | i | i | i | x | i | i
O=C1CN(c2ccccc2)C(=S)N1C(=O)c1ccc(Br)cc1 | i | i | i | i | i | x | x | x
Cc1ccc(S(=O)(=O)N2CCCC2=O)c(C)c1N(C)S(C)(=O)=O | i | i | i | i | i | x | x | x
O=[N+]([O-])c1c(NCCCO)cc(Sc2nc3ccccc3s2)c2nonc12 | i | 4.66* | i | i | i | 9.5%* | i | 150.5%*
Cn1c2ccccc2c2c(C(=O)NCc3ccco3)cn(C3CCCCC3)c(=O)c21 | i | i | i | i | i | i | i | i
COc1ccc2c(c1)c(C(=O)CN1CCC(C(N)=O)CC1)c(C)n2C | i | i | i | i | i | i | i | i
Cc1ccc2c(c1)[C@H]1[C@H](CO2)[C@H](c2ccccc2)[C@]2(C)C(=O)Nc3cc(Cl)ccc3C(=O)N12 | i | x | i | i | x | x | x | x
CCn1c2ccccc2c2cc(NC(=O)CSc3nnc(-c4ccc(OC)cc4)n3N)ccc21 | i | 5.26* | i | i | i | 10.0%* | i | i
Nc1nc(N)c2[nH]c(-c3ccccc3)nc2n1 | i | i | i | i | i | x | x | x
CCOC(=O)C1CCN(C(c2cc3c(C)ccc(C)c3[nH]c2=O)c2nnnn2C2CCCCC2)CC1 (configuration not stated) | i | i | i | i | i | i | i | i
SMILES | MrgX1 ag | RGS4 inh | MrgX1 allo act | MrgX1 antagonist | RGS4 pot | RGS4 block valid | RGS4 uninduced | M3R basal Ca ctr
CCOC(=O)[C@@H]1[C@H]2COc3ccccc3[C@H]2N2C(=O)N(c3cccc(F)c3)C(=O)[C@]12C | i | i | i | i | i | i | i | i
COc1cc(/C=C2\S/C(=N/S(=O)(=O)c3ccc(C)cc3)NC2=O)c([N+](=O)[O-])cc1OC | i | i | i | i | i | i | 38.5%* | i
COc1cc(OC)c(NC(=O)c2ccc3c(SCC(=O)O)c4c(nc3c2)CCCC4)cc1Cl | i | i | i | i | i | x | x | x
CCn1cc(CNC(=O)C2CCC(=O)N(Cc3ccc(Cl)cc3)C2)cn1 (configuration not stated) | i | i | i | i | i | x | x | x
CCOc1cc(/C=C2\C(=N)N3N=C(CC)SC3=NC2=O)ccc1OCCOc1ccc(NC(C)=O)cc1 | i | i | i | i | i | x | x | x
CCc1ccc(NC(=O)C2CC=CCC2C(=O)O)cc1 (configuration not stated) | i | i | i | i | i | x | x | x
COc1ccc(CNC(=O)C(C#N)c2nc3ccccc3nc2N2CCN(C)CC2)cc1 (configuration not stated) | i | i | i | i | i | x | x | x
CCCC(NC(=S)NCC1CCCO1)C12CC3CC(CC(C3)C1)C2 (configuration not stated) | i | i | i | i | i | x | x | x
COc1ccc(NC(=O)c2ccc(NC(=O)COC(=O)c3cnc(C)cn3)cc2)cc1 | i | i | i | i | i | x | x | x
COc1ccc(NC(=O)/C(Cl)=C(/Cl)S(=O)(=O)Cc2ccc(C)cc2)cn1 | x | 12* | x | x | i | 24.0%* | i | 7.5%*
COc1ccc(-n2c(O)c(C=Nc3ccccc3)c3ccccc3c2=O)cc1 | i | i | i | i | i | x | x | x
